Test [1] concerns the target T1, GABA-A receptor; alpha-1/beta-3/gamma-2 (Homo sapiens) (UniProt P14867+P18507+P28472). Description: Binding affinity to human GABAA receptor alpha1beta3gamma2 expressed in HEK293 TetR cells assessed as photolabeling at 0.4 uM after 30 mins in presence of 300 uM GABA by coomassie blue staining based fluorographic method. Type of test: cell-based. As to conditions: tested as the 3H-labelled form.

The subject of test [2] is Anura. Briefly: Anesthetic activity in tadpole assessed as loss of righting reflexes at 0.03 to 10 uM pretreated with tadpole followed by compound washout and transfer to fresh water measured up to 1 hr. It counts as functional, organism-based.
For test [3], the system named is Anura. Briefly: Potency index, ratio of Alphaxalone EC50 to compound EC50 for anesthetic activity in tadpole. Type of test: functional.
Test [4] addresses T1, GABA-A receptor; alpha-1/beta-3/gamma-2 (Homo sapiens). Briefly: Binding affinity to human GABAA receptor alpha1beta3gamma2 expressed in HEK293 TetR cells assessed as photolabeling at 0.4 uM after 30 mins in presence of 300 uM GABA and 30 uM alphaxalone by coomassie blue staining based fluorographic method. It counts as cell-based. The note with it: tested as the 3H-labelled form.

Test [5] deals with T2, GABA-A receptor; alpha-1/beta-3/gamma-2 (Homo sapiens, UniProt P14867+P18507+P28472).
T2 sequence (P14867 whole entry): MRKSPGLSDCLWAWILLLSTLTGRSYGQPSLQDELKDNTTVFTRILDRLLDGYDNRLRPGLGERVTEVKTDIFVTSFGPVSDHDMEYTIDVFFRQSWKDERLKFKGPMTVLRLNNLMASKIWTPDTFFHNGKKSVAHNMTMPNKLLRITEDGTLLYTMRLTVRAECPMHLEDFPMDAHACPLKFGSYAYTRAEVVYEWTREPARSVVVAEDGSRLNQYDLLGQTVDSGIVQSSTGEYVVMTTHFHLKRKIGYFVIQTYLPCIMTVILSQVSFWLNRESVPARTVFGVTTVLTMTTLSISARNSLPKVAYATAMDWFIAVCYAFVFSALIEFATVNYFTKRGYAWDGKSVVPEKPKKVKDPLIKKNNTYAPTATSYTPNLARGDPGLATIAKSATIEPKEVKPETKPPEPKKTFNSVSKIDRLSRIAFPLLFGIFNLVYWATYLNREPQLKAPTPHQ
T2 sequence (P18507 whole entry): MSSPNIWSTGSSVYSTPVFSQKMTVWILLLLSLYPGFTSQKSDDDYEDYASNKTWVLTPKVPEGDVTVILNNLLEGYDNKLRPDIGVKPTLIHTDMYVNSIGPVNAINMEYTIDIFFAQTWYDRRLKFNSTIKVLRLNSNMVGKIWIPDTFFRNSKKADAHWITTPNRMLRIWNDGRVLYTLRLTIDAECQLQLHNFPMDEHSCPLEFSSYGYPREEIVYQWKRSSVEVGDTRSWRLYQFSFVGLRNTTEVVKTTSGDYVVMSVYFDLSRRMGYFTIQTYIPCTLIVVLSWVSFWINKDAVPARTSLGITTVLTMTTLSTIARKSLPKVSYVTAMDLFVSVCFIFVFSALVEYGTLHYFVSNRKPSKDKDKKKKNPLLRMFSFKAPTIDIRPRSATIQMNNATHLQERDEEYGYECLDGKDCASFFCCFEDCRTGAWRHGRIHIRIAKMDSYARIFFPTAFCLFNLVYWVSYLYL
T2 sequence (P28472 whole entry): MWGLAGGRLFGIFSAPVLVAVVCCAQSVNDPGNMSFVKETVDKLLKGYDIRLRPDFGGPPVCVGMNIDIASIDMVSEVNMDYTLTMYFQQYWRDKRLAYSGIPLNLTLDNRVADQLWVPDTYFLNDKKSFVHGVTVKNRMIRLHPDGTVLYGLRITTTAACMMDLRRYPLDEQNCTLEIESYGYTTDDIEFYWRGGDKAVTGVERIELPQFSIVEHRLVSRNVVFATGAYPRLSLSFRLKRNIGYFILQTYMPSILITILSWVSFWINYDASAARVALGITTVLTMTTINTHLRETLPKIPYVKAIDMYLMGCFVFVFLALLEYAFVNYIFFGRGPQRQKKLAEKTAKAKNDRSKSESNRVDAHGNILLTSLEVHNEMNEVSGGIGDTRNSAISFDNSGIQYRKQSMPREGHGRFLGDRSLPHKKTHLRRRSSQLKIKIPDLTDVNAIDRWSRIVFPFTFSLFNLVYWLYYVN
Description: (§1) Displacement of [3H]muscimol from human GABAA receptor alpha1beta3gamma2 expressed in HEK293 TetR cell membranes after 1 hr by liquid scintillation counting method. Put shortly:
(§2)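 Membranes from HEK293 TetR cells expressing human α1β3γ2 GABAA receptor (200 μg protein) in 10 mM phosphate pH 7.4, 200 mM KCl, 1 mM EDTA. Filtered on PEI-treated GF/B filters, washed cold, scintillation counted. Triplicates, mean ± SD.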
Background: Displacement assays read how much labelled ligand stays bound in the presence of the test substance.

The target in test [6] is T1, GABA-A receptor; alpha-1/beta-3/gamma-2 (Homo sapiens). The description is as §1. A digest of the protocol:
as §2

For test [7], the target named is T3, GABA-A receptor; alpha-1/beta-2/gamma-2 (Homo sapiens, UniProt P14867+P18507+P47870).
T3 sequence (P14867 whole entry): T2 sequence (P14867 whole entry)
T3 sequence (P47870 whole entry): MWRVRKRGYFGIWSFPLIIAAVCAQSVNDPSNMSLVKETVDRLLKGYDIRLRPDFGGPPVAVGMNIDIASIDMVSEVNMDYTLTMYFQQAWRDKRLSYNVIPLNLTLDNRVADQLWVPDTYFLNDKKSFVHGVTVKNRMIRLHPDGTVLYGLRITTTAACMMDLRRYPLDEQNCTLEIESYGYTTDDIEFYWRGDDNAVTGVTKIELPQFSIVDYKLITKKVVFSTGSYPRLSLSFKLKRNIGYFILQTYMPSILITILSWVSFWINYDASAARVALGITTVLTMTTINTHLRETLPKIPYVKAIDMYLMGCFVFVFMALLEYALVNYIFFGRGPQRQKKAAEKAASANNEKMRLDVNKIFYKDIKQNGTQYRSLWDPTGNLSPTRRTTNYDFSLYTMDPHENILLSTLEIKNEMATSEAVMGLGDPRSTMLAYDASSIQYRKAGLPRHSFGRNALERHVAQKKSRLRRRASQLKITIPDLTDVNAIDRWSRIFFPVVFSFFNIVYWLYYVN
T3 sequence (P18507 whole entry): T2 sequence (P18507 whole entry)
Description: Positive allosteric modulation of human GABAA receptor alpha1beta2gamma2L expressed in Xenopus laevis oocytes assessed as potentiation of GABA chloride current incubated for 15 to 25 secs by two-electrode voltage clamp assay. Type of test: cell-based. A digest of the protocol:
(§3)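 Xenopus laevis oocytes injected with ~100 ng cRNA of human α1, β2, γ2L (1:1:2). Two-electrode voltage clamp at −50 mV, room temperature, perfused with ND96 pH 7.5. Compound diluted from DMSO stock into ND96 (≤1% DMSO final). Applied 15–25 s with ~3 min washes.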

Test [8] deals with T1, GABA-A receptor; alpha-1/beta-3/gamma-2 (Homo sapiens). Briefly: Binding affinity to human GABAA receptor alpha1beta3gamma2 expressed in HEK293 TetR cells assessed as photolabeling at 0.4 uM after 30 mins in presence of 100 uM bicuculline by coomassie blue staining based fluorographic method. Type of test: cell-based. The note with it: tested as the 3H-labelled form.
For test [9] the target is unchanged. Description: Induction of [3H]azietomidate photoincorporation at human GABAA receptor alpha1beta3gamma2 expressed in HEK293 TetR cells at 1 uM after 30 mins by liquid scintillation counting method relative to control. It counts as cell-based. Put shortly: (§4)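 Radioligand resuspended 30 min at 4°C; unlabeled steroid added (0.5% methanol final), 30 min at 4°C. Irradiated 30 min on ice at 365 nm. SDS-PAGE; stained subunit bands excised and counted by liquid scintillation; duplicates, means and ranges.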

Test [10] concerns the target T4, Gamma-aminobutyric acid receptor subunit beta-3 (Homo sapiens) (UniProt P28472).
T4 sequence (whole entry): T2 sequence (P28472 whole entry)
Description: Binding affinity to human GABAA receptor beta3 assessed as photolabeling at 0.7 uM after 30 mins by Coomassie blue staining based fluorographic method relative to control. As to conditions: tested as the 3H-labelled form.

Test [11] concerns the target T5, Gamma-aminobutyric acid receptor subunit alpha-1 (Homo sapiens) (UniProt P14867).
T5 sequence (whole entry): T2 sequence (P14867 whole entry)
Briefly: Binding affinity to human GABAA receptor alpha1 assessed as photolabeling at 0.7 uM after 30 mins by Coomassie blue staining based fluorographic method relative to control. The note with it: tested as the 3H-labelled form.

In test [12] the target is GABA-A receptor; alpha-1/beta-2/gamma-2 (Homo sapiens) (UniProt P14867+P47870+P18507). Briefly: Positive allosteric modulation of human GABAA receptor alpha1beta2gamma2L expressed in Xenopus laevis oocytes assessed as potentiation of GABA chloride current up to 100 uM incubated for 15 to 25 secs by two-electrode voltage clamp assay relative to control. It counts as cell-based. A digest of the protocol: as §3

The subject of test [13] is Anura. Description: Anesthetic activity in tadpole assessed as loss of righting reflexes. Type of test: functional, organism-based.
Test [14] concerns the target T1, GABA-A receptor; alpha-1/beta-3/gamma-2 (Homo sapiens). Description: Induction of [3H]R-mTFD-MPAB photoincorporation at human GABAA receptor alpha1beta3gamma2 expressed in HEK293 TetR cells at 10 uM after 30 mins by liquid scintillation counting method relative to control. Type of test: cell-based. A digest of the protocol: as §4
The target is the same in test [15]. Briefly: Binding affinity to human GABAA receptor alpha1beta3gamma2 expressed in HEK293 TetR cells assessed as photolabeling at 0.7 uM after 30 mins in presence of 100 uM bicuculline by coomassie blue staining based fluorographic method. It counts as cell-based. As to conditions: tested as the 3H-labelled form.
The target is the same in test [16]. Description: Binding affinity to human GABAA receptor alpha1beta3gamma2 expressed in HEK293 TetR cells assessed as photolabeling at 0.7 uM after 30 mins in presence of 300 uM GABA by coomassie blue staining based fluorographic method. Type of test: cell-based. The note with it: tested as the 3H-labelled form.
Test [17] has as its system Anura. Description: Anesthetic activity in tadpole assessed as loss of righting reflexes at 0.01 to 1 uM pretreated with tadpole followed by compound washout and transfer to fresh water measured up to 1 hr. It counts as functional, organism-based.
Test [18] addresses T1, GABA-A receptor; alpha-1/beta-3/gamma-2 (Homo sapiens). Description: Induction of [3H]R-mTFD-MPAB photoincorporation at human GABAA receptor alpha1beta3gamma2 expressed in HEK293 TetR cells at 0.3 to 1 uM after 30 mins by liquid scintillation counting method. It counts as cell-based. Put shortly: as §4
Test [19] shares this target. Description: Induction of [3H]azietomidate photoincorporation at human GABAA receptor alpha1beta3gamma2 expressed in HEK293 TetR cells at 0.3 to 1 uM after 30 mins by liquid scintillation counting method. Type of test: cell-based. Put shortly: as §4
The target is the same in test [20]. Description: Binding affinity to human GABAA receptor alpha1beta3gamma2 expressed in HEK293 TetR cells assessed as photolabeling at 0.7 uM after 30 mins in presence of 300 uM GABA and 30 uM alphaxalone by coomassie blue staining based fluorographic method. It counts as cell-based. As to conditions: tested as the 3H-labelled form.
The target is the same in test [21]. Briefly: Induction of [3H]azietomidate photoincorporation at human GABAA receptor alpha1beta3gamma2 expressed in HEK293 TetR cells at 30 uM after 30 mins by liquid scintillation counting method. It counts as cell-based. A digest of the protocol:
(§5)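 Purified FLAG-tagged human α1β3γ2 GABAAR from tetracycline-inducible HEK293S cells, in 5 mM CHAPS/0.2 mM asolectin. Equilibrated 30 min at 4°C with 3 μM [3H]azietomidate or 1 μM [3H]R-mTFD-MPAB, then with test drug (final methanol 0.5%) for another 30 min at 4°C. Irradiated on ice at 365 nm for 30 min. Stained subunit bands excised from SDS-PAGE gels; 3H counted by liquid scintillation.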

Test [22] shares this target. Briefly: Induction of [3H]R-mTFD-MPAB photoincorporation at human GABAA receptor alpha1beta3gamma2 expressed in HEK293 TetR cells at 30 uM after 30 mins by liquid scintillation counting method. Type of test: cell-based. A digest of the protocol:
as §5

Active and inactive are the calls of the source. No cut-off for these calls is given here.

As for `CC(=O)[C@H]1CC[C@H]2[C@@H]3CC[C@H]4C[C@H](O)CC[C@]4(C)[C@H]3[C@@H](OC(=O)c3c(F)c(F)c(N=[N+]=[N-])c(F)c3F)C[C@]12C`, the result in [1], in test [4] and in test [8] was Active. Moreover, the result in the test with Anura [2] was inactive. Besides, the “Ratio EC50” value in the test with Anura [3] came out at 2.6. Moreover, the EC50 – broadly, the concentration giving half of the maximal effect – was found to be 770 nM in [5], 500 nM in test [7] and 720 nM with Anura [13]. Also, the inhibition entry in [6] is “Dose-dependent effect”. Further, the Activity was 50% in [9], 10% in test [10], 6% in test [11] and 75% in [14]. Moreover, the fold change (FC) in [12] was 17.
In the case of `CC(=O)[C@H]1CC[C@H]2[C@@H]3CC[C@H]4C[C@H](O)CC[C@]4(C)[C@H]3C3(C[C@]12C)N=N3`, the result in test [15], in [16], in [18], in test [19] and in test [20] was Active. The outcome with Anura [17] was inactive. Also, in the test on Anura [3], the “Ratio EC50” value is recorded as 17. In addition, the figures for the EC50 (in test [5]; in test [7]; in the test on Anura [13]) were 250 nM, 200 nM and 110 nM, respectively. Besides, in test [6], the inhibition entry was “Dose-dependent effect”. Further, the Activity in test [10] was 0.4%; in test [11] it was 0.2%. For the same molecule, in [12], the fold change (FC) worked out at 30.
For the molecule `CC(=O)[C@H]1CC[C@H]2[C@@H]3CC[C@H]4C[C@H](O)CC[C@]4(C)[C@H]3C(=O)C[C@]12C` [ALFAXALONE], the outcome in the test on Anura [2] was inactive. Besides, the result in test [21] and in test [22] was Active. The inhibition result in test [6] is “Dose-dependent effect”. In addition, the EC50 in the test on Anura [13] was found to be 1900 nM.
